# In ChEMBL document CHEMBL1153806, “Preclinical efficacy of a carboxylesterase 2-activated prodrug of doxazolidine” (J Med Chem, 2009):
# Activity calls are given as the source filed them. The rule behind the calls is not given here.
# Key:
# HepG2 [1] = assay: Cytotoxicity against human HepG2 cells expressing CES2 gene expressing CES2 gene after 5 to 6 days by MTT assay; type: functional
# HepG2 [2] = assay: Antitumor activity against human HepG2 cells expressing CES2 gene xenografted in NOD/SCID mouse assessed as inhibition of tumor growth at 3 mg/kg, iv administered on day 7, 14 and 21 after tumor implantation; type: functional, organism-based; design: dose 3 mg/kg
# Summary of the method: (§1)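 NOD/SCID females, 4–6 weeks old, each given ~1.5 × 10⁷ N-Hep G2 cells s.c. in the left flank; 10 mice/group. Dosed i.v. by tail vein on days 7, 14 and 21, in mg/kg Dox-equivalent, from DMSO diluted into D5W (5% DMSO/95% D5W), 100 µL/mouse. Vehicle-only controls. The 3 mg/kg group was redosed at 5 mg/kg on days 45 and 52. Tumor volume (π × short diameter² × long diameter/6) measured weekly.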
# HepG2 [3] = assay: Antitumor activity against human HepG2 cells expressing CES2 gene xenografted in pentyl PABC-doxazolidine-pretreated NOD/SCID mouse assessed as slowing of large, rapidly growing tumor growth at 5 mg/kg, iv administered on day 45 after tumor implantation; type: functional, organism-based; design: dose 5 mg/kg; summary of the method: as §1
# Mus musculus [4] = assay: Toxicity in NOD/SCID mouse xenografted with human HepG2 cells expressing CES2 gene assessed as survival at 4 mg/kg, iv administered on day 7, 14 and 21 after tumor implantation; type: organism-based; design: dose 4 mg/kg, route intravenous; details: in vivo
# Summary of the method: (§2)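 Female NOD/SCID mice, 4–6 weeks old, 10 per group. About 1.5 × 10⁷ N-Hep G2 cells were injected s.c. into the left flank. Tail-vein i.v. dosing (mg/kg Dox-equivalent weight) was given on days 7, 14 and 21. Vehicle was 5% DMSO/95% D5W, and controls received vehicle only. Body weight was measured weekly over the first 5 weeks. Survival was followed to study end.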
# [5] = Toxicity in pentyl PABC-doxazolidine-treated NOD/SCID mouse xenografted with human HepG2 cells expressing CES2 gene assessed as mortality rate at 5 mg/kg, iv administered on day 52 after tumor implantation; type: organism-based; design: dose 5 mg/kg, route intravenous; details: in vivo, read-out: Activity
# Summary of the method: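 NOD/SCID females carried s.c. left-flank N-Hep G2 xenografts (about 1.5 × 10⁷ cells). They first received i.v. 3 mg/kg Dox-equivalent on days 7, 14 and 21. The same group was then redosed i.v. at 5 mg/kg on days 45 and 52 in 5% DMSO/95% D5W. There were 10 mice per group. Deaths were counted to the end of the study.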
# Mus musculus [6] = assay: Toxicity in NOD/SCID mouse xenografted with human HepG2 cells expressing CES2 gene assessed as body weight change at 3 mg/kg, iv administered on day 7, 14 and 21 after tumor implantation; type: organism-based; design: dose 3 mg/kg, route intravenous; details: in vivo
# Summary of the method: (§3)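 Same NOD/SCID N-Hep G2 flank xenograft model: i.v. tail-vein dosing on days 7, 14 and 21 in 5% DMSO/95% D5W, doses in Dox-equivalent mg/kg, 10 mice/group, vehicle controls. Body weight recorded weekly and followed over the first 5 weeks.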
# Mus musculus [7] = assay: Toxicity in NOD/SCID mouse xenografted with human HepG2 cells expressing CES2 gene assessed as body weight change at 4 mg/kg, iv administered on day 7, 14 and 21 after tumor implantation; type: organism-based; design: dose 4 mg/kg, route intravenous; details: in vivo; summary of the method: as §2
# Mus musculus [8] = assay: Toxicity in NOD/SCID mouse xenografted with human HepG2 cells expressing CES2 gene assessed as body weight loss at 5 mg/kg, iv administered on day 7, 14 and 21 after tumor implantation measured after 3 weeks; type: organism-based; design: dose 5 mg/kg, route intravenous; details: in vivo, 504 h; summary of the method: as §3
# Mus musculus [9] = assay: Toxicity in athymic nude mouse xenografted with human NCI-H1435 cells expressing CES2 gene at 3 to 4 mg/kg, iv administered on day 7, 14 and 21 after tumor implantation; type: organism-based; design: dose 3-4 mg/kg, route intravenous; details: in vivo
# Mus musculus [10] = assay: Toxicity in athymic nude mouse xenografted with human NCI-H1435 cells expressing CES2 gene assessed as occurrence of diarrhea at 3 to 4 mg/kg, iv administered on day 7, 14 and 21 after tumor implantation; type: organism-based; design: dose 3-4 mg/kg, route intravenous; details: in vivo
# Mus musculus [11] = assay: Toxicity in NOD/SCID mouse xenografted with human HepG2 cells expressing CES2 gene assessed as occurrence of diarrhea at 3 mg/kg, iv administered on day 7, 14 and 21 after tumor implantation; type: organism-based; design: dose 3 mg/kg, route intravenous; details: in vivo
# NCI-H1435 = assay: Antitumor activity against human NCI-H1435 cells expressing CES2 gene xenografted in athymic nude mouse assessed as reduction in tumor size at 3 to 4 mg/kg, iv administered on day 7, 14 and 21 after tumor implantation; type: functional, organism-based
# Summary of the method: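 Athymic nude females, 4–6 weeks old, given ~2 × 10⁶ H1435 cells s.c. in the left flank on day 0; 10 mice/group. I.v. tail-vein doses (Dox-equivalent mg/kg) in 5% DMSO/95% D5W on days 7, 14 and 21, with all groups retreated on days 56, 63 and 70; vehicle controls. Caliper volume π × short² × long/6. Cube roots analysed with day-7 size as baseline covariate, by period.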
# Mus musculus [12] = assay: Toxicity in athymic nude mouse xenografted with human NCI-H1435 cells expressing CES2 gene assessed as appearance of fibrotic damage in heart tissue administered with six iv injection of 3 to 4 mg/kg by hematoxylin/eosin staining-based microscopy; type: organism-based; design: dose 3-4 mg/kg, route intravenous; details: in vivo
# Summary of the method: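 Hearts and livers taken from the H1435 nude-mouse study (six i.v. injections) after CO₂/cervical dislocation. Fixed in 10% formalin for 24 h, paraffin-embedded, and cut at 4 µm. Slides deparaffinized in xylene and ethanol, stained with Mayer's hematoxylin for 2 min, blued in 1% ammonium hydroxide, and counterstained with eosin for 30 s. Examined by light microscopy.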
# Mus musculus [13] = assay: Toxicity in athymic nude mouse xenografted with human NCI-H1435 cells expressing CES2 gene assessed as occurrence of fatty liver administered with six iv injection of 4 mg/kg by hematoxylin/eosin staining-based microscopy; type: organism-based; design: dose 4 mg/kg, route intravenous; details: in vivo
# Summary of the method: (§4)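 Female athymic nude mice, 4–6 weeks old, 10 per group. About 2 × 10⁶ H1435 cells were implanted s.c. into the left flank. I.v. tail-vein doses (Dox-equivalent) were given on days 7, 14, 21, 56, 63 and 70 in 5% DMSO/95% D5W. At sacrifice, organs were fixed in 10% formalin for 24 h and paraffin-embedded. Sections were cut at 4 µm and stained with hematoxylin/eosin for microscopy.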
# Mus musculus [14] = assay: Toxicity in athymic nude mouse xenografted with human NCI-H1435 cells expressing CES2 gene assessed as thickening of Bowman's capsule in glomerulus administered with six iv injection of 4 mg/kg by hematoxylin/eosin staining-based microscopy; type: organism-based; design: dose 4 mg/kg, route intravenous; details: in vivo; summary of the method: as §4
# Mus musculus [15] = assay: Toxicity in athymic nude mouse xenografted with human NCI-H1435 cells expressing CES2 gene assessed as vacuolar damage in ileum administered with six iv injection of 3 to 4 mg/kg by hematoxylin/eosin staining-based microscopy; type: organism-based; design: dose 3-4 mg/kg, route intravenous; details: in vivo
# Summary of the method: (§5)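 Kidney and ileum taken from the H1435 nude-mouse study (six i.v. injections). Formalin-fixed for 24 h, paraffin-embedded, and cut into 4 µm sections. Sections deparaffinized in xylene, rehydrated through an ethanol series, stained in Harris hematoxylin for 50 s with eosin, then dehydrated and mounted. Morphology assessed by microscopy.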
# Mus musculus [16] = assay: Toxicity in athymic nude mouse xenografted with human NCI-H1435 cells expressing CES2 gene assessed as inflammatory cell infiltration in ileum administered with six iv injection of 3 to 4 mg/kg by hematoxylin/eosin staining-based microscopy; type: organism-based; design: dose 3-4 mg/kg, route intravenous; details: in vivo; summary of the method: as §5
# NCI60 = assay: Growth inhibition of human NCI60 cells after 2 days by sulforhodamine B assay; type: functional, cell-based
# Homo sapiens = species: Homo sapiens; assay: Metabolic stability in human plasma up to 24 hrs by reverse-phase HPLC analysis
compound,measurement,setting,value
CCCCCOC(=O)Nc1ccc(COC(=O)N2CO[C@@H]3[C@H](C)O[C@@H](O[C@H]4C[C@](O)(C(=O)CO)Cc5c(O)c6c(c(O)c54)C(=O)c4c(OC)cccc4C6=O)C[C@@H]32)cc1,logIC50,HepG2 [1],-6.9
same,inhibition,HepG2 [2],inactive
same,Activity,HepG2 [3],Active
same,Activity,Mus musculus [4],Non-toxic
same,mortality,[5],60%
same,Activity,Mus musculus [6],Non-toxic
same,Activity,Mus musculus [7],Active
same,Activity,Mus musculus [8],18%
same,Activity,Mus musculus [9],Non-toxic
same,Activity,Mus musculus [10],Non-toxic
same,Activity,Mus musculus [11],Non-toxic
same,Activity,NCI-H1435,inactive
same,Activity,Mus musculus [12],Non-toxic
same,Activity,Mus musculus [13],Toxic
same,Activity,Mus musculus [14],Toxic
same,Activity,Mus musculus [15],Non-toxic
same,Activity,Mus musculus [16],Non-toxic
same,growth inhibition (GI),NCI60,Active
same,remaining at 24 h,Homo sapiens,75%
